Paper PMC4306527 (Journal of medicinal chemistry, 2014)
Where “and” joins values, the source holds several entries; their conditions need not be identical. Equal entries are not always repeated.

What was measured:
[1] = system: rats; conditions: sc, data published previously; cited from earlier work
[2] = target: hCB2 receptor (Homo sapiens, UniProt P34972); experiment: Radioligand competition binding, human CB2 in HEK293 membranes, [3H]CP-55,940
[3] = target: mCB2 receptor (Mus musculus, UniProt P47936); experiment: Radioligand competition binding, mouse CB2 in HEK293 membranes, [3H]CP-55,940
Sequence of mCB2 receptor (P47936 whole entry): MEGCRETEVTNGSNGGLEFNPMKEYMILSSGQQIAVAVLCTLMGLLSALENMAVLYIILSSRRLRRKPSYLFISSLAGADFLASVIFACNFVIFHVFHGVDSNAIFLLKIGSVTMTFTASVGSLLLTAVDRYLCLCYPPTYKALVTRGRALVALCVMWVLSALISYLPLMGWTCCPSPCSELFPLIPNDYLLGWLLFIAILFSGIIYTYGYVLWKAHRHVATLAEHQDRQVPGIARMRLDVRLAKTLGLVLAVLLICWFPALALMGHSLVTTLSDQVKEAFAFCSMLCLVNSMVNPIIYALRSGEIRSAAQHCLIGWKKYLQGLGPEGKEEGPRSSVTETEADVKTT

[4] = target: rCB1 receptor (rat brain membranes) (Rattus norvegicus, UniProt P20272); experiment: Radioligand competition binding, rat brain CB1, [3H]CP-55,940
Sequence of rCB1 receptor (rat brain membranes) (P20272 whole entry): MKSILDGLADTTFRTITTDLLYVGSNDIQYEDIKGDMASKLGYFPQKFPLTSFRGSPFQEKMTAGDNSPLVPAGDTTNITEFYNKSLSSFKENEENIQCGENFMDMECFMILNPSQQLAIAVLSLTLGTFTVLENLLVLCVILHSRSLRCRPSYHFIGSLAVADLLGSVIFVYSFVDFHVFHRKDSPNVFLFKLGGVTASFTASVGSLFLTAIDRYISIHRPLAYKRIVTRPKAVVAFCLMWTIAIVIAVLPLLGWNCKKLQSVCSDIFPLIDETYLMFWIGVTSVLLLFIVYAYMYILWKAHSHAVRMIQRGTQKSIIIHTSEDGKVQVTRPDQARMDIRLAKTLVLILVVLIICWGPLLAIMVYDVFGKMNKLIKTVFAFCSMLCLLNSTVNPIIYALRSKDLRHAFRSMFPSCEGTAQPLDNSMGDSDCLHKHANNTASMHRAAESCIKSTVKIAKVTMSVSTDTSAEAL

[5] = system: male CD-1 mice; experiment: Tail-flick withdrawal; type: in vivo, mouse; conditions: 0.3 and 1.0 mg/kg ip, descending phase 180 and 360 min
[6] = system: rats; experiment: Hypothermia testing in rats; type: in vivo, rat
How it was run: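 Female Sprague–Dawley rats (250–350 g, n = 6/group), reused with ≥5 days between sessions. Test compound was dissolved in 20% ethanol/20% alkamuls/60% saline, then diluted with saline. Temperature was taken by a thermistor probe at 6 cm depth in minimally restrained, isolated rats. Two baselines 15 min apart; injected after the second; read every 30 min to 3 h, then hourly to 6 h. ED50 = dose lowering temperature 3 °C.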

[7] = system: mouse plasma esterases; experiment: In vitro plasma stability toward mouse plasma esterases; type: in vitro ADME; conditions: 200 μM in mouse plasma, 37 °C; Stable = no observable hydrolysis within 5 h
How it was run: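 Test compound at 200 μM in mouse plasma, incubated at 37 °C with 100 rpm shaking. Samples taken at various time points were diluted 1:4 in acetonitrile and centrifuged to remove protein. Supernatant was analysed by HPLC on a C18 column. Half-life came from an exponential decay fit.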

Sequence of hCB2 receptor (P34972 whole entry): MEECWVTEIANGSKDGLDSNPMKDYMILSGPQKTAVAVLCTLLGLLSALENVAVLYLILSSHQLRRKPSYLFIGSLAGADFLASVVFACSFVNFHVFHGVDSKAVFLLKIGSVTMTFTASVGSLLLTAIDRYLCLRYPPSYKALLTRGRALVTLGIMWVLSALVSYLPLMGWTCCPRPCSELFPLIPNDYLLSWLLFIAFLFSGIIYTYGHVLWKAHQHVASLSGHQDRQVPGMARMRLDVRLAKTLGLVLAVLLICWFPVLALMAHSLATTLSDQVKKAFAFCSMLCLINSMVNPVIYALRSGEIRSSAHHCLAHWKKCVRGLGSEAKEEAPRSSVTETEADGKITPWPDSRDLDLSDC

SMILES: CCCCCCC(C)(C)c1cc(O)c2c(c1)OC(C)(C)[C@@H]1CC=C(C)C[C@@H]21 [(−)-Δ^8-THC-DMH, (−)-Δ^8-THC-dimethylheptyl]
- ED50 (dose required to reduce temperature by 3 °C) [1]: 0.29 mg/kg

SMILES: CCOC(=O)C(C)(C)c1cc(O)c2c(c1)OC(C)(C)[C@@H]1CC=C(C)C[C@@H]21 [Compound 8b, 2-[(6aR,10aR)-6a,7,10,10a-Tetrahydro-1-hydroxy-6,6,9-trimethyl-6H-dibenzo[b,d]pyran-3-yl]-2-methyl-propanoic Acid Ethyl Ester]
- fold higher binding affinity for hCB2 compared to (−)-Δ^8-THC [2]: 24 fold
- fold higher binding affinity for mCB2 compared to (−)-Δ^8-THC [3]: 78 fold

SMILES: CC1=CC[C@@H]2[C@@H](C1)c1c(O)cc(C(C)(C)C(=O)OCCCCn3ccnc3)cc1OC2(C)C [Compound 9d, 2-[(6aR,10aR)-6a,7,10,10a-Tetrahydro-1-hydroxy-6,6,9-trimethyl-6H-dibenzo[b,d]pyran-3-yl]-2-methyl-propanoic Acid 4-(1H-Imidazol-1-yl)butyl Ester]
- fold reduction of CB1 affinity relative to 10b [4]: ~ 8 fold

SMILES: CC1=CC[C@@H]2[C@@H](C1)c1c(O)cc(C(C)(C)C(=O)OCCCC#N)cc1OC2(C)C [Compound 10a, 2-[(6aR,10aR)-6a,7,10,10a-Tetrahydro-1-hydroxy-6,6,9-trimethyl-6H-dibenzo[b,d]pyran-3-yl]-2-methyl-propanoic Acid 3-Cyano-propyl Ester]
- offset of the analgesia effect compared to 2b [5]: significantly faster
- reduction of body temperature ([6]; 0.1 mg/kg sc, from average baseline of 37.8 ± 0.1 °C): 4.5 ± 0.5 °C
- fold more potent than (−)-Δ^8-THC-DMH and/or 2b ([6]; hypothermia): 8–10 fold and 10 fold

SMILES: CCCCCNC(=O)C(C)(C)c1cc(O)c2c(c1)OC(C)(C)[C@@H]1CC=C(C)C[C@@H]21 [Compound 18, 2-[(6aR,10aR)-6a,7,10,10a-Tetrahydro-1-hydroxy-6,6,9-trimethyl-6H-dibenzo[b,d]pyran-3-yl]-2-methyl-N-pentylpropanamide]
- mouse plasma t1/2 [7]: Stable ^e
